Activity calls are given as the source filed them. The calls are words filed in the database; no cut-off is given here.
What was measured:
RAW264.7 [1] = assay: Inhibition of MAPK/NFkappaB in ICR mouse RAW264.7 cells assessed as reduction in LPS-induced TNFalpha production at 10 uM pretreated for 0.5 hrs followed by LPS challenge and measured after 24 hrs by ELISA relative to control; format: cell-based
RAW264.7 [2] = assay: Inhibition of MAPK/NFkappaB in ICR mouse RAW264.7 cells assessed as reduction in LPS-induced IL6 production at 10 uM pretreated for 0.5 hrs followed by LPS challenge and measured after 24 hrs by ELISA relative to control; format: cell-based
RAW264.7 [3] = assay: Cytotoxicity against ICR mouse RAW264.7 cells assessed as effect on cell proliferation at 10 uM after 24 hrs by MTT assay; format: cell-based; details: raw264.7, 24 h
RAW264.7 [4] = assay: Inhibition of MAPK/NFkappaB in ICR mouse RAW264.7 cells assessed as reduction in LPS-induced TNF-alpha production at 10 uM pretreated for 0.5 hrs followed by LPS challenge and measured after 24 hrs by ELISA relative to piperlongumine; format: cell-based
RAW264.7 [5] = assay: Inhibition of MAPK/NFkappaB in ICR mouse RAW264.7 cells assessed as reduction in LPS-induced IL6 production at 10 uM pretreated for 0.5 hrs followed by LPS challenge and measured after 24 hrs by ELISA relative to piperlongumine; format: cell-based
[6] = test system: peritoneal macrophages (Mus musculus); assay: Inhibition of MAPK/NFkappaB in ICR mouse peritoneal macrophages assessed as reduction in LPS-induced IL6 production at 10 uM pretreated for 0.5 hrs followed by LPS challenge and measured after 24 hrs by ELISA relative to curcumin
RAW264.7 [7] = assay: Inhibition of MAPK/NFkappaB in ICR mouse RAW264.7 cells assessed as reduction in LPS-induced TNF-alpha production at 10 uM pretreated for 0.5 hrs followed by LPS challenge and measured after 24 hrs by ELISA relative to curcumin; format: cell-based
[8] = target: Transcription factor p65 (Mus musculus) (UniProt Q04207); assay: Inhibition of LPS-induced NFkappaB p65 nuclear translocation in ICR mouse RAW264.7 cells preincubated for 0.5 hrs followed by LPS challenge and measured after 40 mins by DAPI staining-based immunofluorescence microscopic analysis; format: cell-based
How it was run: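 RAW 264.7 cells were pretreated with compound for 0.5 h, then given LPS for 40 min (methods) or 45 min (legend). Cells were fixed with 4% paraformaldehyde and permeabilized in methanol. Anti-p65 (1:200) was applied overnight at 4 °C, then PE-conjugated secondary (1:200) for 2 h. Nuclei were stained with DAPI and cells viewed by fluorescence microscopy.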

RAW264.7 [9] = assay: Inhibition of LPS-induced ERK phosphorylation in ICR mouse RAW264.7 cells at 10 uM preincubated for 0.5 hrs followed by LPS challenge and measured after 30 mins by immunoblotting analysis; format: cell-based
How it was run: (§1)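 RAW 264.7 cells were pretreated with compound for 0.5 h and then stimulated with LPS for 30 min. Lysates were resolved on 10% or 12% SDS-PAGE and transferred to nitrocellulose. Membranes were blocked in TBS (pH 7.6) with 0.05% Tween 20 and 5% milk. Blots were probed for p-p38, p38, p-ERK, ERK, IκBα and GAPDH, detected with HRP secondaries and ECL.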

RAW264.7 [10] = assay: Inhibition of MAPK/NFkappaB in ICR mouse RAW264.7 cells assessed as reduction in LPS-induced TNFalpha production pretreated for 0.5 hrs followed by LPS challenge and measured after 24 hrs by ELISA; format: cell-based
RAW264.7 [11] = assay: Inhibition of NFkappaB/MAPK signaling in LPS-induced mouse RAW264.7 cells assessed as down regulation of IkappaB expression at 10 uM preincubated for 0.5 hrs followed by LPS-challenge and measured after 30 mins by immunoblotting analysis; format: cell-based; how it was run: as §1
[12] = Stability in pH 7.4 phosphate buffer assessed as compound decomposition measured up to 25 mins by UV-Vis spectroscopy; format: physicochemical; details: pH 7.4, 25 min
How it was run: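 Compound stability was followed by recording UV-visible absorption spectra in phosphate buffer at pH 7.4.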

[13] = target: MAP kinase p38 (Mus musculus) (UniProt P47811+O08911+Q9WUI1+Q9Z1B7); assay: Inhibition of LPS-induced p38 MAPK phosphorylation in ICR mouse RAW264.7 cells at 10 uM preincubated for 0.5 hrs followed by LPS challenge and measured after 30 mins by immunoblotting analysis; format: cell-based; how it was run: as §1
RAW264.7 [14] = assay: Inhibition of MAPK/NFkappaB in ICR mouse RAW264.7 cells assessed as reduction in LPS-induced IL6 production pretreated for 0.5 hrs followed by LPS challenge and measured after 24 hrs by ELISA; format: cell-based

Transcription factor p65 (Mus musculus), sequence (Q04207 whole entry): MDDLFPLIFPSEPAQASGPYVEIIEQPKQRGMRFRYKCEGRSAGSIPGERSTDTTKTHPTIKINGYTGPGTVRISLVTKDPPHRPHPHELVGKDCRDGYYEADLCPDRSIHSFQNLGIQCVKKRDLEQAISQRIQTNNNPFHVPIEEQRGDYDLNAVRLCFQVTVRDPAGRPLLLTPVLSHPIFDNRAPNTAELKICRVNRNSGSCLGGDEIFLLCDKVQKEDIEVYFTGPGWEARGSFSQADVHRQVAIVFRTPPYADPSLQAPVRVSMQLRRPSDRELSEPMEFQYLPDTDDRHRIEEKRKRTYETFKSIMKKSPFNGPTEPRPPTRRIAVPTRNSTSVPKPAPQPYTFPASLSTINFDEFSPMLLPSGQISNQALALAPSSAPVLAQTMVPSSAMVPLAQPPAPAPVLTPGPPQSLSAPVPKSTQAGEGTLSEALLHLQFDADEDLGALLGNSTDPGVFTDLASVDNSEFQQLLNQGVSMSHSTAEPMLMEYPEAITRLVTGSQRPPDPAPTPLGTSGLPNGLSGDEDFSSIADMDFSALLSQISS

Compound | inhibition (RAW264.7 [1]) | inhibition (RAW264.7 [2]) | Activity (RAW264.7 [3]) | further results
COc1cc(/C=C2\CCCN(C(=O)/C=C/c3ccc(F)cc3Cl)C2=O)cc(OC)c1OC | 38.5 to 53.4% | 46.8 to 68.2% | Non-Toxic | 
COc1cc(/C=C2\CCCN(C(=O)/C=C/c3c(F)cccc3Cl)C2=O)cc(OC)c1OC | 38.5 to 53.4% | 46.8 to 68.2% | Non-Toxic | 
COc1cc(/C=C2\CCCN(C(=O)/C=C/c3ccccc3Cl)C2=O)cc(OC)c1OC |  |  | Non-Toxic | inhibition (RAW264.7 [4]): < 85.3%; inhibition (RAW264.7 [5]): < 85.3%; inhibition [6]: < 85.3%; inhibition (RAW264.7 [7]): < 85.3%
COc1cc(/C=C2\CCCN(C(=O)/C=C/c3ccc(Cl)cc3Cl)C2=O)cc(OC)c1OC | 38.5 to 53.4% | 46.8 to 68.2% | Non-Toxic | 
COc1cc(/C=C2\CCCN(C(=O)/C=C/c3ccccc3OC(C)=O)C2=O)cc(OC)c1OC | 39.6 to 99.5% | 39.6 to 99.5% | Non-Toxic | 
COc1cc(/C=C2\CCCN(C(=O)/C=C/c3ccccc3C(F)(F)F)C2=O)cc(OC)c1OC |  |  | Non-Toxic | inhibition (RAW264.7 [4]): < 85.3%; inhibition (RAW264.7 [5]): < 85.3%; inhibition [6]: < 85.3%; inhibition (RAW264.7 [7]): < 85.3%
COc1cc(/C=C2\CCCN(C(=O)/C=C/c3cccc(Br)c3)C2=O)cc(OC)c1OC |  |  | Non-Toxic | inhibition (RAW264.7 [4]): < 85.3%; inhibition (RAW264.7 [5]): < 85.3%; inhibition [6]: < 85.3%; inhibition (RAW264.7 [7]): < 85.3%
COc1cc(/C=C2\CCCN(C(=O)/C=C/c3ccccc3O)C2=O)cc(OC)c1OC | 39.6 to 99.5% | 39.6 to 99.5% | Non-Toxic | 
COc1cc(/C=C2\CCCN(C(=O)/C=C/c3ccc(F)cc3)C2=O)cc(OC)c1OC |  |  | Non-Toxic | inhibition (RAW264.7 [4]): < 85.3%; inhibition (RAW264.7 [5]): < 85.3%; inhibition [6]: < 85.3%; inhibition (RAW264.7 [7]): < 85.3%
COc1cc(/C=C/C(=O)CC(=O)/C=C/c2ccc(O)c(OC)c2)ccc1O [CURCUMIN] | Active | Active | Non-Toxic | inhibition [8]: Active; inhibition (RAW264.7 [9]): Active; inhibition (RAW264.7 [10]): Active; inhibition (RAW264.7 [11]): Active; Stability [12]: Unstable; inhibition [13]: Active; inhibition (RAW264.7 [14]): Active
COc1cc(/C=C2\CCCN(C(=O)/C=C/c3ccc(Br)cc3)C2=O)cc(OC)c1OC |  |  | Non-Toxic | inhibition (RAW264.7 [4]): < 85.3%; inhibition (RAW264.7 [5]): < 85.3%; inhibition [6]: < 85.3%; inhibition (RAW264.7 [7]): < 85.3%
COc1cc(/C=C2\CCCN(C(=O)/C=C/c3c(Cl)cccc3Cl)C2=O)cc(OC)c1OC | 39.6 to 99.5% | 39.6 to 99.5% | Non-Toxic | 
COc1cc(/C=C2\CCCN(C(=O)/C=C/c3cc(F)ccc3F)C2=O)cc(OC)c1OC | 38.5 to 53.4% | 46.8 to 68.2% | Non-Toxic | 
COc1cc(/C=C2\CCCN(C(=O)/C=C/c3cccc(F)c3)C2=O)cc(OC)c1OC |  |  | Non-Toxic | inhibition (RAW264.7 [4]): < 85.3%; inhibition (RAW264.7 [5]): < 85.3%; inhibition [6]: < 85.3%; inhibition (RAW264.7 [7]): < 85.3%
COc1cc(OC)c(OC)cc1/C=C/C(=O)N1CCC/C(=C\c2cc(OC)c(OC)c(OC)c2)C1=O | 39.6 to 99.5% | 39.6 to 99.5% | Non-Toxic | 
COc1ccc(/C=C/C(=O)N2CCC/C(=C\c3cc(OC)c(OC)c(OC)c3)C2=O)c(F)c1 | 39.6 to 99.5% | 39.6 to 99.5% | Non-Toxic | 
COc1ccc(/C=C/C(=O)N2CCC/C(=C\c3cc(OC)c(OC)c(OC)c3)C2=O)c(OC)c1 | 39.6 to 99.5% | 39.6 to 99.5% | Non-Toxic | 
COc1cc(/C=C/C(=O)N2CCC=CC2=O)cc(OC)c1OC [PIPLARTINE] | Active | Active | Non-Toxic | 
COc1cc(/C=C2\CCCN(C(=O)/C=C/c3ccccc3F)C2=O)cc(OC)c1OC |  |  | Non-Toxic | inhibition (RAW264.7 [4]): < 85.3%; inhibition (RAW264.7 [5]): < 85.3%; inhibition [6]: < 85.3%; inhibition (RAW264.7 [7]): < 85.3%
COc1cc(/C=C2\CCCN(C(=O)/C=C/c3ccc(F)c(F)c3)C2=O)cc(OC)c1OC | 39.6 to 99.5% | 39.6 to 99.5% | Non-Toxic | 
COc1cccc(/C=C/C(=O)N2CCC/C(=C\c3cc(OC)c(OC)c(OC)c3)C2=O)c1 | 39.6 to 99.5% | 39.6 to 99.5% | Non-Toxic | 
COc1ccccc1/C=C/C(=O)N1CCC/C(=C\c2cc(OC)c(OC)c(OC)c2)C1=O | 39.6 to 99.5% | 39.6 to 99.5% | Non-Toxic | 
COc1cc(/C=C2\CCCN(C(=O)/C=C/c3ccc(OC(C)=O)cc3)C2=O)cc(OC)c1OC | 39.6 to 99.5% | 39.6 to 99.5% | Non-Toxic | 
COc1ccc(/C=C/C(=O)N2CCC/C(=C\c3cc(OC)c(OC)c(OC)c3)C2=O)cc1OC(C)=O | 39.6 to 99.5% | 39.6 to 99.5% | Non-Toxic | 
COc1cc(/C=C/C(=O)N2CCC/C(=C\c3cc(OC)c(OC)c(OC)c3)C2=O)cc(OC)c1OC | 39.6 to 99.5% | 39.6 to 99.5% | Non-Toxic | 
COc1ccc(F)c(/C=C/C(=O)N2CCC/C(=C\c3cc(OC)c(OC)c(OC)c3)C2=O)c1 | 38.5 to 53.4% | 46.8 to 68.2% | Non-Toxic | 
COc1cc(/C=C2\CCCN(C(=O)/C=C/c3ccc([N+](=O)[O-])cc3)C2=O)cc(OC)c1OC | 38.6% | 94.1% | Non-Toxic | 
COc1cccc(/C=C/C(=O)N2CCC/C(=C\c3cc(OC)c(OC)c(OC)c3)C2=O)c1OC | inactive | inactive | Non-Toxic | 
COc1cc(/C=C2\CCCN(C(=O)/C=C/c3cc(C)ccc3C)C2=O)cc(OC)c1OC | 39.6 to 99.5% | 39.6 to 99.5% | Non-Toxic | 
